Assay outcomes (PubChem BioAssay)
An excerpt weighted towards active compounds, which were near 4.3% of everything screened.
CR mimetic SO: caloric restriction mimetics inhibiting age-related superoxide in yeast; S. cerevisiae aged cells, superoxide DHE fluorescence; active compounds read low; actives 0.18% (n = 330,000); superoxide response (% of plate mean), % at 10 µM; AID 2690;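 active = superoxide response under a set limit, about three screen SD below normal, cut at about 65% in these data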;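 note: yeast aged for seven days with compound at 30 °C before DHE staining; 100% = average MFI of all compound-treated wells on the plate with controls excluded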
Hep lipid drop: hepatic lipid droplet formation modulation; AML12 mouse hepatocytes, oleate lipid droplets, BODIPY imaging; inhibition, % at 6.5 µM; actives 0.4% (n = 240,000); AID 1656;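 active = lipid droplet intensity inhibited by at least 50%, with more than 500 cells counted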
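Test system: AML12 hepatocytes (mouse); reagent: oleate loading, 100 µM; dosing: one dose, 6.5 µM compound; incubation: overnight exposure; signal: fluorescence imaging, 20x objective, two fields per well; read-out basis: % inhibition of corrected integrated BODIPY droplet signal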
SMARCA2 act: increases SMARCA2 function in MMTV reporter cells. MG213 cells, MMTV-luciferase reporter, dexamethasone, overnight. activation, % at 9.1 µM. actives 1% (n = 370,000). AID 652017; in the data active = activation above about 7.8%;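 note: 0% = vehicle wells and 100% = reference activator wells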
SR-BI DiI-HDL act: SR-BI HDL lipid transfer activation; actives 0.096% (n = 320,000); CHO ldlA[mSR-BI] cells, DiI-HDL uptake fluorescence, 3 h; 100 = double the neutral-control signal; activation, % at 12.5 µM;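 active = mean replicate activation of at least 60% and every replicate at or above 60%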;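 note: 0% = median plate neutral-control signal and 100% = twice that signal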
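system = CHO ldlA[mSR-BI] cells, LDL receptor-null, SR-BI overexpressing | medium = Ham's F12 with 0.5% BSA, HEPES 25 mM, pH 7.4 | probe or stimulus = DiI-HDL 10 µg/mL | compound dosing = single-point compound dose | incubation = compound exposure 3 h, 37 °C | technique = DiI fluorescence, bottom read | read-out = cell-associated DiI fluorescence as measure of HDL uptake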
AHR activator: activators of human aryl hydrocarbon receptor; AHR-responsive luciferase reporter cells, luminescence; activation, % at 5 µM; actives 2.5% (n = 320,000); in the data active = activation above about 47%;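 note: 0% = vehicle wells and 100% = reference agonist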
Target sequence (P35869 whole entry, looked up): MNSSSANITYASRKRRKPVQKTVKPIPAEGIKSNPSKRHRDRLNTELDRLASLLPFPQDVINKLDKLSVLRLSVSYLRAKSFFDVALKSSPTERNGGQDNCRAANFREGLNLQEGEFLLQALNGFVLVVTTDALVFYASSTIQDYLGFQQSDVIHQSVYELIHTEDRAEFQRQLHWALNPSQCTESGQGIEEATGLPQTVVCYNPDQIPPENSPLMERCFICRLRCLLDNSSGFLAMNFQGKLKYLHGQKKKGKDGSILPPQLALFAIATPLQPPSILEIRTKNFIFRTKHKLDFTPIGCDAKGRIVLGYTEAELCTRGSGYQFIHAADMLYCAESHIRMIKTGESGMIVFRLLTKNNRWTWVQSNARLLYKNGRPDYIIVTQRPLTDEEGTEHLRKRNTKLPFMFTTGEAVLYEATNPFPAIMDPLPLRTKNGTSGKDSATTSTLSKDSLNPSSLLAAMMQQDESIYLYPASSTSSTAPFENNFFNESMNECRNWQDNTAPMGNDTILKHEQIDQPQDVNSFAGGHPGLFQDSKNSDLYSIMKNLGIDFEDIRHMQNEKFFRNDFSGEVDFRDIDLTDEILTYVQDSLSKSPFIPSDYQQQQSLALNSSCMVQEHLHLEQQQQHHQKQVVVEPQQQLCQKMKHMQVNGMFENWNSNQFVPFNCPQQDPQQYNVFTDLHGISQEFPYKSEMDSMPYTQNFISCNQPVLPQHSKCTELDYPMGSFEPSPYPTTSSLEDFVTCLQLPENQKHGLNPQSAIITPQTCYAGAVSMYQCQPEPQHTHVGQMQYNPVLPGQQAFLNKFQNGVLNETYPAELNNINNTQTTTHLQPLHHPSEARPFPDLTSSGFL
SR-BI HDL uptake: blocks mouse SR-BI lipid uptake from DiI-HDL; Q61009; AID 488896; inhibition, % at 12.5 µM; actives 0.96% (n = 320,000); ldlA[mSR-BI] CHO cells, DiI-HDL uptake fluorescence, 3 h;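 active = mean replicate inhibition of at least 70% and a set share of replicates each scoring 70 or more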;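 note: 0% = median of neutral control wells and 100% = median of positive control wells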
SMARCA2 conf: SMARCA2 activation, confirmation screen; shares compounds with SMARCA2 act; MG213 cells, MMTV-luciferase with dexamethasone, luminescence, overnight; MG213 cells expressing E1A, Rb sequestered; DMSO wells 0%, reference activator 100%; actives 30% (n = 3,500); activation, % at 9.1 µM;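 active = activation above its plate's cutoff, the mean activation of tested wells plus 3 SD, cut at about 7.9% in these data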
VP16 Luc act: counter-screen for SMARCA2 activators: GAL4-VP16 luciferase reporter activation. shares compounds with SMARCA2 act. HEK293 GAL4-VP16 pG5luc reporter, luciferase luminescence; scaled: DMSO wells 0%, SAHA wells 100%. activation, % at 9.1 µM. actives 41% (n = 3,500);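 active = activation above the solvent-only control well mean plus 3 SD, averaged across control plates, cut at about 5.2% in these data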
* = called active by the depositor; . = not tested or not shown; ! = a repeat was not active.

SMILES	CR mimetic SO	Hep lipid drop	SMARCA2 act	SR-BI DiI-HDL act	AHR activator	SR-BI HDL uptake	SMARCA2 conf	VP16 Luc act
COc1ccc(-c2cc(=O)n(-c3nc4ccccc4[nH]3)[nH]2)cc1	69.0	-11.4	8.4*	12.0	4.4	-12.0	18.1*	3.4
CCOC(=O)C1=CCC(c2cc3ccccc3[nH]2)NC1 (stereo unspecified)	.	.	11.2*	.	.	.	6.1	7.0*
COc1ccc(S[C@]2(C(=O)NCC(C)C)CC(=O)N[C@@H]2c2ccc(OC)cc2)cc1	.	.	-2.0	.	.	.	.	.
Cc1ccc(C(=O)N=c2sccn2C)cc1S(=O)(=O)N1CCOCC1	98.2	.	3.4	-18.4	15.8	18.4	.	.
COc1ccc(C(=O)c2sc(Nc3ccccc3)nc2N)cc1	102.0	-5.2	5.8	-45.9	.	45.9	.	.
CC[C@H](C(=O)Nc1ccccc1N1CCCC1)c1ccccc1	.	.	-0.4	.	.	.	.	.
COc1ccc(N2CCN(c3ccc(C(N)=O)cc3[N+](=O)[O-])CC2)cc1	89.7	-5.9	-2.5	-11.1	-2.5	11.1	.	.
Cc1ccccc1C1NS(=O)(=O)N=C1N (stereo unspecified)	100.4	.	8.0*	.	6.1	.	-0.1	0.4
CCOC(=O)c1ccc2nc(NC(=O)C(C)C)sc2c1	75.3	4.8	10.5*	-51.8	10.4	51.8	7.6	4.1
S=c1[nH]nc(Nc2cccc3ccccc23)s1	97.0	-10.9	11.3*	-5.8	22.8	5.8	3.0	0.6
O=C(CCc1ccccc1)NCC1OCCc2ccccc21 (stereo unspecified)	94.8	14.4	-2.2	.	-2.0	.	.	.
O=C(CCc1nnc(CCCc2ccccc2)o1)NCCCC1CCCC1	102.7	0.4	9.7*	1.9	11.4	-1.9	5.0	6.5*
C=CCN1C(=O)[C@@H](CC(=O)NCCCN2CCCC2=O)[C@]2(C(=O)OC)CCCCC=C12	.	.	8.7*	.	.	.	-0.5	-1.7
COCc1cc(C)nc(N/N=C/c2ccc(-c3cc(C(=O)O)ccc3Cl)o2)c1C#N	109.4	-26.0	-3.5	.	0.6	.	.	.
Cc1cc(O)c(NC(=O)c2ccco2)cc1C	93.8	-2.9	8.9*	12.9	10.0	-12.9	0.1	5.0
CC(C)OCCCNC(=O)C1CCC(CNS(=O)(=O)c2ccc(Cl)cc2)CC1 (stereo unspecified)	106.2	-2.1	14.2*	-8.0	1.0	8.0	-3.6	1.1
Cc1ccc(-n2c(SCc3cccc(F)c3)nc3ccccc3c2=O)cc1	.	.	-3.2	.	.	.	.	.
COCCNC(=O)C(=O)N/N=C/c1ccccc1C(F)(F)F	86.6	-0.4	11.3*	0.9	3.9	-0.9	0.1	2.1
C/C(=C\c1ccccc1)C(=O)Nc1cc(C)on1	84.6	-7.5	9.9*	6.6	-11.2	-6.6	5.2	6.9*
CN1C(=O)C[C@@](C#N)(C(=O)NCCc2ccccc2)[C@H]1c1ccccc1	.	.	0.2	.	.	.	.	.
O=C(O)C1C(C(=O)Nc2ccc(Cl)cc2)C2C=CC1C21CC1 (stereo unspecified)	105.0	-8.5	8.7*	-10.8	2.4	10.8	-0.7	3.1
CCCN1C(=O)C(=O)N(CC(=O)c2cc(C)n(C3CC3)c2C)C1=O	89.6	.	12.0*	-21.0	2.6	21.0	10.7*	8.7*
O=C(Cn1c(-c2cncs2)nc2ccccc21)NC1CCCCC1	.	.	-5.2	.	.	.	.	.
COc1ccc(C(C)=O)cc1CN1C(=O)NC2(CCCCCCC2)C1=O	94.8	15.6	11.5*	-3.1	2.2	3.1	-3.8	0.9
O=C1C2C3CCC(O3)C2C(=O)N1c1nccs1 (stereo unspecified)	.	.	9.5*	17.1	.	-17.1	-0.2	-0.1
SMILES	CR mimetic SO	Hep lipid drop	SMARCA2 act	SR-BI DiI-HDL act	AHR activator	SR-BI HDL uptake	SMARCA2 conf	VP16 Luc act
Cc1cc(C)c2c(N)c(C(=O)Nc3ccc([N+](=O)[O-])cc3)sc2n1	91.4	3.0	8.5*	0.3	6.3	-0.3	5.4	10.2*
Cc1ccc(-c2cc3ccccc3nc2N2CCCC2)cc1	110.9	-10.8	2.9	-27.7	12.4	27.7	.	.
c1ccn2c(c1)nc1c2nc2ccccn21	98.5	.	12.5*	6.9	3.6	-6.9	5.3	4.3
CCOC(=O)Cn1cc(CN2C(C(=O)OC)CN(Cc3ccccc3)CCS2(=O)=O)nn1 (stereo unspecified)	.	.	-0.8	.	.	.	.	.
CCn1c(-c2ccc(N)cc2)nc2ccccc21	100.7	.	1.4	-28.4	5.5	28.4	.	.
C=CCn1c(Cc2cccs2)nnc1SCC(=O)Nc1ccc(C)cc1	.	.	-5.9	.	.	.	.	.
CC(O)CN=c1cc(-c2ccccc2)oc2ccc(Cl)cc12 (stereo unspecified)	102.9	.	8.4*	-28.2	6.6	28.2	18.1*	12.8*
Cc1ccc(C(=O)CSc2nc(C)cc(=O)[nH]2)cc1	110.8	.	8.2*	.	7.6	.	-2.2	0.4
COC(=O)c1cc2c(c3c4cc(OC)ccc4n(S(=O)(=O)c4cccc(C)c4)c13)C(=O)N(Cc1ccc(C(F)(F)F)cc1)C2	.	.	-2.8	.	.	.	.	.
Cc1cc(NCCCN2CCOCC2)n2ncc(-c3ccc(Cl)cc3)c2n1	87.0	.	2.4	-47.8	26.0	47.8	.	.
COC(=O)C1=C(C)N(Cc2cccc(C(F)(F)F)c2)C(=NCc2ccc(OC)cc2)NC1c1ccc(F)cc1 (stereo unspecified)	.	.	-4.9	.	.	.	.	.
CC(C)(C)C(=O)N1CCN(c2ccc(NC(=O)c3ccc([N+](=O)[O-])o3)cc2)CC1	115.3	-52.1	9.8*	12.9	-7.5	-12.9	1.5	4.2
CC(=O)Nc1ccc(Nc2nnc(-c3ccc(C)c(S(=O)(=O)NCCO)c3)c3ccccc23)cc1	100.6	-4.0	-0.3	-31.3	.	31.3	.	.
CCOC(=O)[C@]12CCC=C1N(Cc1ccccc1)C(=O)[C@H](CC(=O)NCCc1ccccc1OC)C2	.	.	10.4*	.	.	.	-2.8	-1.2
Nc1nnc(-c2ccc(Cl)cc2Cl)s1	105.1	-0.8	12.4*	-3.4	-1.4	3.4	6.3	8.2*
COc1ccc(CCN2CC(C(=O)NCc3nc(C)c(C)s3)CCC2=O)cc1 (stereo unspecified)	98.6	-26.2	-0.8	-0.3	0.5	0.3	.	.
O=C(NN1CCOCC1)c1ccc(Cl)c([N+](=O)[O-])c1	98.5	8.0	10.3*	6.9	-1.2	-6.9	0.2	0.8
